# Laboratory results reported in PMC3921891 (European journal of pharmacology, 2010).
# “Also recorded” adds a separate entry of the source. Where two headings read alike, the source gives them in different places. Marks after values point to notes of the source that are not given here.
# Assays:
# [1] = tested on: ERK (p42/p44 MAP kinase) in NCI-H1299 cells transfected with NMB receptor; assay: ERK tyrosine phosphorylation, Western blot; assay type: cell-based, human; conditions: abstract statement
# Procedure, shortened: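 Monolayers of NCI-H1299 cells with transfected NMB receptor were held in SIT medium 3 h. Inhibitors or anti-growth-factor antibodies (5 µg/ml) were given for 30 min, then 0.1 µM NMB or BA1 for 2 min. Lysate (20 µg) was run on 4–20% gels and blotted with anti-phospho-ERK, with anti-ERK or anti-tubulin as loading controls. Detection was by ECL with densitometry.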
# NCI-H1299 cells [2] = assay: MTT proliferation assay, NCI-H1299; assay type: cell-based, human
# NCI-H1299 cells [3] = assay: Clonogenic assay, NCI-H1299; assay type: cell-based, human
# lung cancer cells = conditions: in vitro; ref Witta et al., 2006; Ono et al., 2004; Janmaat et al., 2003; cited from earlier work
# NSCLC patients = conditions: particularly a subgroup with EGF receptor mutations; no reference given; cited from earlier work
# [4] = tested on: reactive oxygen species in NCI-H1299 cells; assay: Reactive oxygen species; assay type: cell-based, human; conditions: for % Fluorescence Intensity, inhibitor alone (basal): PP2 10 µM or GM6001 (10 µM); for effect on H2O2-induced reactive oxygen species / effect on BA1-induced reactive oxygen species: NAC (5 mM), data not shown; for effect on basal reactive oxygen species: inhibitor alone; for effect on basal reactive oxygen species / effect on BA1-induced reactive oxygen species: PP2 10 µM, GM6001 10 µM
# [5] = tested on: EGF receptor in NCI-H1299 cells; assay: EGF receptor tyrosine phosphorylation, Western blot, NCI-H1299 cells; assay type: cell-based, human
# [6] = tested on: EGF receptor in NCI-H1299 cells transfected with NMB receptor; assay type: cell-based, human; conditions: for effect of PP2 / GM6001 on NMB-induced EGF receptor transactivation: 10 µM inhibitor, densitometry of 3 experiments (Fig. 3B, C)
# Procedure, shortened: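 NCI-H1299 cells expressing transfected NMB receptor, grown to a monolayer, held in SIT medium 3 h. Inhibitors were added 30 min before stimulation with 0.1 µM NMB or BA1 for 2 min. Cells were lysed. 400 µg protein was immunoprecipitated overnight at 4°C with anti-phosphotyrosine, run on 4–20% SDS-PAGE and blotted with anti-EGF receptor. Alternatively, 20 µg extract was probed with anti-PY1068-EGF receptor. Detection was by ECL with densitometry.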
# [7] = tested on: TGFα release from NCI-H1299 cells; assay: TGFα release, TGFα immunoassay; assay type: cell-based, human; conditions: inhibitor pretreatment, NMB 100 nM
# GRP receptor = conditions: ref Jensen et al., 2008; Ashwood et al., 1998; cited from earlier work
# NMB receptor = conditions: ref Jensen et al., 2008; Ashwood et al., 1998; cited from earlier work
# [8] = Tiron 5 mM, None = 100 ± 7, mean ± S.D. of 6 determinations
compound,measurement,setting,value
COc1cc2ncnc(Nc3ccc(F)c(Cl)c3)c2cc1OCCCN1CCOCC1 [gefitinib],effect on EGF receptor transactivation or ERK tyrosine phosphorylation caused by NMB-like peptides,[1],inhibited
same,effect on proliferation at 1 and 3 µg/ml,NCI-H1299 cells [2]; gefitinib 1 and 3 µg/ml,having no effect
same,effect on colony number and size,"NCI-H1299 cells [3]; 1 µg/ml gefitinib, 2 weeks (Fig. 5B3)",slightly reduced colony number and size
same,variation of sensitivity of lung cancer cells to gefitinib,lung cancer cells,up to 2700 fold
same,NSCLC patients responding,NSCLC patients,10%
OO [H2O2],generation of reactive oxygen species,"[4]; BA1 0.1 µM, NMB 0.1 µM or H2O2 10 µM",significantly increased
same,"% Fluorescence Intensity, stimulus alone","[4]; NMB 0.1 µM, H2O2 10 µM or BA1 0.1 µM, 2 hour, None = 100 ± 7, mean ± S.D. of 6 determinations, P < 0.01",589 ± 60 ^b %
bombesin,tyrosine phosphorylation of the 170 kDa EGF receptor,"[5]; native NCI-H1299 cells, 0.1 µM (Fig. 1A)",caused tyrosine phosphorylation of the 170 kDa EGF receptor
same,increase in EGF receptor tyrosine phosphorylation,"[5]; native NCI-H1299 cells, 0.1 µM, 2 min, densitometry analysis of 4 experiments (Fig. 1B)",1.4 fold
C[C@@](Cc1c[nH]c2ccccc12)(NC(=O)Nc1ccc([N+](=O)[O-])cc1)C(=O)NCC1(c2ccccn2)CCCCC1 [PD168368],effect on BA1-induced EGF receptor tyrosine phosphorylation,"[6]; 1 µM antagonist, 30 min pretreatment, 100 nM BA1, 4 experiments (Fig. 1D)",significantly reversed
same,effect on NMB-induced EGF receptor transactivation,[6]; data not shown,antagonized the ability of NMB to cause EGF receptor transactivation
same,effect on EGF receptor transactivation or ERK tyrosine phosphorylation caused by NMB-like peptides,[1],inhibited
same,effect of 3 µM PD168368 on the gefitinib dose response curve,"NCI-H1299 cells [2]; 3 µM PD168368, relative to no additions",shifted to the left
same,effect of PD168368 alone on proliferation,"NCI-H1299 cells [2]; PD168368 alone, mean of 8 determinations (Fig. 5A)",inhibited the proliferation of NCI-H1299 cells in a dose-dependent manner
same,effect of PD168368 on the gefitinib dose-response curve,NCI-H1299 cells [2]; increasing concentrations of PD168368 with gefitinib (Fig. 5A),progressive shift to the left of the gefitinib dose-response curve
same,effect on colony formation,"NCI-H1299 cells [3]; 0.3 µM PD168368, 2 weeks (Fig. 5B2)",had little effect on colony formation
O=S(=O)(O)c1cc(O)c(O)c(S(=O)(=O)O)c1 [Tiron],effect of Tiron on NMB-induced EGF receptor transactivation,[6]; 10 mM Tiron (Fig. 4D),significantly inhibited
same,effect of Tiron on NMB-induced EGF receptor transactivation,"[6]; 0.1 or 1 mM Tiron (Fig. 4C, D)",had little effect
same,"effect of Tiron on NMB-induced EGF receptor transactivation, dose dependence",[6]; 0.1 to 10 mM Tiron (Fig. 4C),inhibited in a dose-dependent manner
same,effect on NMB-induced reactive oxygen species,[4]; Tiron 5 mM,greatly reduced
same,"% Fluorescence Intensity, inhibitor + H2O2","[4]; Tiron 5 mM 30 min prior to H2O2 10 µM, 2 hour, mean ± S.D. of 6 determinations, P < 0.01",200 ± 14 ^b %
same,"% Fluorescence Intensity, inhibitor + NMB","[4]; Tiron 5 mM 30 min prior to NMB 0.1 µM, 2 hour, mean ± S.D. of 6 determinations",92 ± 9%
same,"% Fluorescence Intensity, inhibitor alone (basal)",[4]; [8],82 ± 11%
same,effect on H2O2-induced reactive oxygen species,[4]; Tiron 5 mM,greatly reduced
same,effect on basal reactive oxygen species,[4]; Tiron 5 mM,had little effect
"CC(=O)N[C@@H](CS)C(=O)O [NAC, N-acetylcysteine]",effect of NAC on NMB-induced EGF receptor tyrosine phosphorylation,"[6]; 5 mM NAC pretreatment, NMB 0.1 µM, 4 experiments (Fig. 4A, B)",inhibited
same,effect on BA1-induced reactive oxygen species,[4],reduced
same,effect on H2O2-induced reactive oxygen species,[4]; Tiron 5 mM,reduced
"COc1cc2ncnc(Nc3cccc(Cl)c3)c2cc1OC [AG1478, N-(3-Chlorophenyl)-6,7-dimethoxy-4-quinazolinamine]",effect on NMB-induced EGF receptor tyrosine phosphorylation,"[5]; AG1478 10 µg/ml, data not shown",inhibited
same,effect on EGF receptor transactivation or ERK tyrosine phosphorylation caused by NMB-like peptides,[1],inhibited
"CNC(=O)[C@H](Cc1c[nH]c2ccccc12)NC(=O)[C@@H](CC(=O)NO)CC(C)C [GM6001, (R)-N4-Hydroxy-N1-[(S)-2-(1H–indol-3-yl)-1-methylcarbamoyl-ethyl]-2-isobutyl-succinamide]",effect of PP2 / GM6001 on NMB-induced EGF receptor transactivation,[6],markedly inhibited
same,effect of PP2 / GM6001 on NMB-induced EGF receptor transactivation,[6]; listed as GM60001,reduced significantly
same,effect on NMB-induced TGFα secretion,[7],reversed
same,effect on BA1-induced reactive oxygen species,[4],inhibited the increase in reactive oxygen species
same,"% Fluorescence Intensity, inhibitor alone (basal)",[4]; [8],94 ± 4%
same,effect on basal reactive oxygen species,[4]; Tiron 5 mM,had little effect
COc1ccc(C2(CNC(=O)[C@](C)(Cc3c[nH]c4ccccc34)NC(=O)Nc3ccc([N+](=O)[O-])cc3)CCCCC2)nc1 [PD176252],affinity for GRP receptor,GRP receptor,high affinity
same,affinity for NMB receptor,NMB receptor,high affinity
"COc1cc2ncnc(Nc3ccc(Oc4ccccc4)cc3)c2cc1OC [PP2, 4-(4’-Phenoxyanilino)-6,7-dimethoxyquinzoline,6,7-Dimethoxy-N(4-phenoxyphenyl)-4-quinazolinamine]",effect of PP2 / GM6001 on NMB-induced EGF receptor transactivation,[6],markedly inhibited; also recorded: reduced significantly
same,effect on NMB-induced TGFα secretion,[7],reversed
same,effect on BA1-induced reactive oxygen species,[4],inhibited the increase in reactive oxygen species
same,"% Fluorescence Intensity, inhibitor alone (basal)",[4]; [8],93 ± 5%
same,effect on basal reactive oxygen species,[4]; Tiron 5 mM,had little effect
